Results taken from ChEMBL document CHEMBL1121500, “Nitrobenzyl halides and carbamates as prototype bioreductive alkylating agents” (1980).
Converted amounts (≈) assume the structure as drawn.

How the values were obtained:
Assay type in all cases: functional
EMT6 [1] = test: Drug concentration required to achieve 50% kill of EMT6 cells under hypoxic conditions.; settings: Mus musculus, read-out: ED50 (the source's name)
Procedure, shortened: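 Mouse EMT6 tumour monolayers in Waymouth's medium + 15% fetal calf serum. Hypoxia: flasks stoppered and gassed 95% N2/5% CO2 for 4 h at 37 °C, then drug added in acetone without breaking hypoxia. 1 h exposure, 0.01-500 μM. Cells washed, trypsinised, plated in replicate dishes under air; colonies scored after 8-10 days. ED50 from survival curves; ≥3 experiments.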

[2] = Ratio of ED50 (aerobic) to ED50 (hypoxic)
Procedure, shortened: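 Concentration giving 50% kill of EMT6 cells under aeration (95% air/5% CO2) divided by that under chronic hypoxia (95% N2/5% CO2, 4 h pre-gassing). Both from 1 h drug exposure at 37 °C with colony-formation read-out after 8-10 days.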

EMT6 [3] = test: Drug concentration required to achieve 50% kill of EMT6 cells under oxygenated conditions.; settings: Mus musculus, read-out: ED50 (the source's name)
Procedure, shortened: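 EMT6 monolayers in Waymouth's medium + 15% fetal calf serum, held in 95% air/5% CO2 in parallel with the hypoxic flasks. Drug in acetone, 0.01-500 μM, 1 h at 37 °C. Cells then trypsinised and replated in replicate dishes; surviving fraction by colony formation after 8-10 days. Concentration for 50% kill read from survival curves; at least three experiments per drug.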

Structure (SMILES)	EC50 (EMT6 [1]) [µg/mL]	Ratio [2]	EC50 (EMT6 [3]) [µg/mL]
O=[N+]([O-])c1ccc(CCl)cc1	0.07 (≈ 0.408 µM)	2	0.14 (≈ 0.816 µM)
O=C(Nc1ccccc1)OCc1ccc([N+](=O)[O-])cc1	0.08 (≈ 0.294 µM)	2.7	0.22 (≈ 0.808 µM)
O=[N+]([O-])c1ccccc1CBr	0.06 (≈ 0.278 µM)	25	1.5 (≈ 6.94 µM)
O=C(NCCCl)OCc1ccccc1[N+](=O)[O-]	0.65 (≈ 2.51 µM)	80	52 (≈ 201 µM)
O=[N+]([O-])c1ccc(CBr)cc1	0.06 (≈ 0.278 µM)	1.7	0.1 (≈ 0.463 µM)
O=C(NCCCl)OCc1ccc([N+](=O)[O-])cc1	10 (≈ 38.7 µM)	3.1	31 (≈ 120 µM)
O=[N+]([O-])c1ccccc1CO	1.5 (≈ 9.8 µM)	2	3 (≈ 19.6 µM)
CNC(=O)OCc1ccccc1[N+](=O)[O-]	0.006 (≈ 0.0285 µM)	595	3.57 (≈ 17 µM)
O=[N+]([O-])c1ccc(CO)cc1 [PARANITROBENZYL ALCOHOL]	0.77 (≈ 5.03 µM)	3.3	2.6 (≈ 17 µM)
O=[N+]([O-])c1ccccc1CCl	0.1 (≈ 0.583 µM)	12	1.2 (≈ 6.99 µM)
CNC(=O)OCc1ccc([N+](=O)[O-])cc1	0.03 (≈ 0.143 µM)	21	0.63 (≈ 3 µM)
O=C(Nc1ccccc1)OCc1ccccc1[N+](=O)[O-]	0.22 (≈ 0.808 µM)	31	6.8 (≈ 25 µM)
